# From the RNAGym collection of RNA variant scans (doi:10.1126/science.aae0568)
# Fewer inactive variants are shown than the library holds.
# B1: tRNA (parent)
# chain: GUUCCGUUGGCGUAAUGGUAACGCGUCUCCCUCCUAAGGAGAAGACUGCGGGUUCGAGUCCCGUACGGAACG
# Variants of: B1
# Assay: yeast fitness relative to wild type (ratio to wild type); higher = fitter; tRNA-Arg(CCU), competitive growth, 37 C, YPD
# How it was run: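 Variants of the tRNA-Arg(CCU) gene, chemically synthesised with a 3% per-site mutation rate at 69 sites, were placed at the native genomic locus in Saccharomyces cerevisiae. The pooled strains were competed in YPD at 37°C for 24 hours in six parallel replicates. Gene amplicons from the start population and from each end population were read by 100-nucleotide paired-end sequencing. Darwinian fitness relative to wild type came from changes in genotype frequencies; genotypes needed ≥ 100 starting reads, and estimates < 0.5 were set to 0.5.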
row,Variant,yeast fitness
1,GUUCCGUUGGCGUAAUGGUAACGCGUCUCCCUCCUAACGAGAAGACUACGGGUUCCAGUCCCGUACGGAACG,0.7
2,GUUCCGUUGGCGUAAUGGUAACGCGUCUCCCUCCUAACGAGAAGACUGCGGGUUCGAGUCCCGUACGAAUCG,≤ 0.5
3,GUUCCGUUGGCGUAAUGGUAACGCGUCUCCCUCCUAACGAGAAGACUGCGGGUUCGAGUCCCAUACGGAACG,0.674
4,GUUCCGUUGGCGUAAUGGUAACGCGUCUCCCUCCUAACGAGAAGACUGCGGGUUUGAGUCCCGUACGGAACG,0.545
5,GUUCCGUUGGCGUAAUGGUAACGCGUCUCCCUCCUAACGAGAAGACUGCGGGUUGGAGUCCCGUACGGAACG,0.617
6,GUUCCGUUGGCGUAAUGGUAACGCGUCUCCCUCCUAACGAGAAGACUGCGGGUUCGACUCCCGAACGGAACG,0.621
7,GUUCCGUUGGCGUAAUGGUAACGCGUCUCCCUCCUAACGACAAGACUGCGGGUUCGAGUCCCGUACGGACCG,0.553
8,GUUCCGUUGGCGUAAUGGUAACGCGUCUCCCUCCUAACGAGAAGACUGUGGGUUCGAGUCCUGUACGGUACG,0.819
9,GUUCCGUUGGCGUAAUGGUAACGCGUCUCCCUCCUAACGACAAGACUGCUGGUUCGAGUCCCGUGCGGAACG,≤ 0.5
10,GUUCCGUUGGCGUAAUGGUAACGCGUCUCCCUCCUAACGAGAAGACUGCGGGUUCAAAUCCCGUACGGAACG,0.609
11,GUUCCGUUGGCGUAAUGGUAACGCGUCUCCCUCCUAACGAGAAGACUGCGGGUUCGAGUCCCGUCUGGAACG,≤ 0.5
12,GUUCCGUUGGCGUAAUGGUAACGCGUCUCCCUCCUAACCAGAAGACUGCGGGUUCCAGUCCCGUACGAAACG,≤ 0.5
13,GUUCCGUUGGCGUAAUGGUAACGCGUCUCCCUCCUAACGAGAAGACGGCGGGUUCGAGUCCCGUACGGAACG,0.538
14,GUUCCGUUGGCGUAAUGGUAACGCGUCUCCCUCCUAACGAGAAGACCGCGGGUUCGAGUCCCGUACGGAACG,0.757
15,GUUCCGUUGGCGUAAUGGUAACGCGUCUCCCUCCUAACGAGAAGACUGUGGGUUCGAGUCCCGUACGGAACG,0.67
16,GUUCCGUUGGCGUAAUGGUAACGCGUCUCCCUCCUAACGAGAAGACUGCGGGUUCGAGUCCCGUACGCAACG,0.819
17,GUUCCGUUGGCGUAAUGGUAACGCGUCUCCCUCCUAACGAGAAGACUGCGGGUUCGAGUACCGUACGGAACG,≤ 0.5
18,GUUCCGUUGGCGUAAUGGUAACGCGUCUCCCUCCUAACGACAAGACUGCGGGUUCGAGUCUCGUACGGAGCG,≤ 0.5
19,GUUCCGUUGGCGUAAUGGUAACGCGUCUCCCUCCUAACGAGAAGACUGCGGGUUCGAGUUCCGUACGCAACG,≤ 0.5

row,Variant,yeast fitness
1,GUUCCGUUGGCGUAAUGGUAACGCGUCUCCCUCCUAACGACAAGACUGCGGGUUCGAGUCCCGUGCGGAACG,0.597
2,GUUCCGUUGGCGUAAUGGUAACGCGUCUCCCUCCUAACGAGAAGCCCGCGGGUUCGAGUCCCGUACGGAACG,≤ 0.5
3,GUUCCGUUGGCGUAAUGGUAACGCGUCUCCCUCCUAACGAGAAGAAUGCGGGUUCGAGUCCCGUACGGAACG,0.819
4,GUUCCGUUGGCGUAAUGGUAACGCGUCUCCCUCCUAACGAGAAGACUGCGGGUUCGAGUCCUGUACGGAUCG,0.533
5,GUUCCGUUGGCGUAAUGGUAACGCGUCUCCCUCCUAACGAGAAGACUGCGGGUUCGAGUCCCGUACGGAUCG,0.628
6,GUUCCGUUGGCGUAAUGGUAACGCGUCUCCCUCCUAACGAGAAGACUGCGGGUUGGAGUCCCGUACAGAACG,≤ 0.5
7,GUUCCGUUGGCGUAAUGGUAACGCGUCUCCCUCCUAACGAGAUGACUGCGGGUUCGAGUCCCGUACGGAACG,0.769
8,GUUCCGUUGGCGUAAUGGUAACGCGUCUCCCUCCUAACGAGAAGAAUGCGGGUUCGAGCCCCGUACGGAACG,≤ 0.5
9,GUUCCGUUGGCGUAAUGGUAACGCGUCUCCCUCCUAACGAGAAGGCUGCGGGUUCGAGACCCGUACGGAACG,≤ 0.5
10,GUUCCGUUGGCGUAAUGGUAACGCGUCUCCCUCCUAACGAGAAGACUGCGGGUUCGAGUCCCGUGCGGAACG,0.771
11,GUUCCGUUGGCGUAAUGGUAACGCGUCUCCCUCCUAACGAGAAGACUGCGGGUUCGACUCCCGUACGGUACG,0.714
12,GUUCCGUUGGCGUAAUGGUAACGCGUCUCCCUCCUAACGAGAAGACUGCGGGUUCGAGUCCUGCACGGAUCG,≤ 0.5
13,GUUCCGUUGGCGUAAUGGUAACGCGUCUCCCUCCUAACGAGAAGACUGCGGGUUCGAGUCCCGUAAGGAACG,0.561
14,GUUCCGUUGGCGUAAUGGUAACGCGUCUCCCUCCUAACGAGAAGACUGCGGGUUCGAGUCCCGUAUGGAACG,0.664
15,GUUCCGUUGGCGUAAUGGUAACGCGUCUCCCUCCUAACGAGAAGACUGCGGGUACGAGUCCCGUGCGGAACG,≤ 0.5
16,GUUCCGUUGGCGUAAUGGUAACGCGUCUCCCUCCUAACGAGAAGACUGCGGGUUCGCGUCCCGUACGGAACG,0.535
17,GUUCCGUUGGCGUAAUGGUAACGCGUCUCCCUCCUAACGAGAAGACUGCGGGUUCGAGUCCCGUACUGAUCG,≤ 0.5
18,GUUCCGUUGGCGUAAUGGUAACGCGUCUCCCUCCUAACGAGAAGACUGCGGGUUCGAAUCCCGUACGGAACG,0.756
19,GUUCCGUUGGCGUAAUGGUAACGCGUCUCCCUCCUAACGAGAAGACUGCGGGUUCGACUCCCGUACGGAACG,0.937
